Columns and labels:
[1] = biological target: T1, Renin (Homo sapiens, UniProt P00797); test: Inhibition of human recombinant renin in PBS buffer at pH 7.4
T1 sequence (P00797 whole entry): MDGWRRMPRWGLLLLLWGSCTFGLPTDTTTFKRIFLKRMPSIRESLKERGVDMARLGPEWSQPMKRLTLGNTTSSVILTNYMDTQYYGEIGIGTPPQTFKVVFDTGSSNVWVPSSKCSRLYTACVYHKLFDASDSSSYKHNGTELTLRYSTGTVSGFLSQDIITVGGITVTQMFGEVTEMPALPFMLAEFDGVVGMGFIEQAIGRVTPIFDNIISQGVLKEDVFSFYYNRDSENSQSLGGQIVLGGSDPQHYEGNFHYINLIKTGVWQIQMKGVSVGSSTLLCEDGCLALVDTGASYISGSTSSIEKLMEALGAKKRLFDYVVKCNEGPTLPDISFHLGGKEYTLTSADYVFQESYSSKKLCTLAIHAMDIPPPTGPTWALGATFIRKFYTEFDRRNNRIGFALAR
How it was run: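 Recombinant human renin (3 pg/µL) in PBS with 1 mM EDTA, 0.1% BSA, pH 7.4, with human tetradecapeptide (1-14) substrate and hydroxyquinoline sulfate. Compounds diluted in DMSO; incubation 3 h at 37 °C. Angl accumulation measured; percent inhibition at each concentration, IC50 from curve fit. Average of at least two replicates.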

[2] = biological target: T1, Renin; test: Inhibition of human recombinant renin in human citreated-plasma
How it was run: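 Pooled human citrate plasma supplemented with recombinant human renin (150 pg/mL final). Compounds in DMSO at various concentrations added to plasma mixed with trapping anti-Angl antibody (final antiserum dilution 1:50,000) in Tris/EDTA, pH 7.2; incubation 2 h at 37 °C. Angl accumulation read by immunoassay; IC50 from curve fit. Average of at least two replicates.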

[3] = Half life in Sprague-Dawley rat at 30 mg/kg, po and 5 mg/kg, iv; assay type: ADME, organism-based; settings: in vivo
[4] = Half life in Beagle dog at 3 mg/kg, po and 1 mg/kg, iv; assay type: ADME, organism-based, Canis lupus familiaris; settings: in vivo
[5] = AUC in Sprague-Dawley rat at 30 mg/kg, po; assay type: ADME, organism-based; set-up: dose 30 mg/kg, route oral; settings: plasma
[6] = Volume of distribution at steady state in Beagle dog at 3 mg/kg, po and 1 mg/kg, iv; assay type: ADME, organism-based, Canis lupus familiaris; settings: in vivo, read-out: Vdss
[7] = tested on: Canis familiaris; test: Antihypertensive activity in Beagle assessed as prolongation of CV intervals at 12 uM, iv after 2 days; assay type: functional, Canis lupus familiaris
How it was run: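 Beagle dogs given compound intravenously up to 12 µM plasma exposure. QTc, PR and QRS intervals monitored for prolongation.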

[8] = Clearance in Beagle dog at 3 mg/kg, po and 1 mg/kg, iv; assay type: ADME, organism-based, Canis lupus familiaris; settings: in vivo
[9] = Oral bioavailability in Sprague-Dawley rat at 30 mg/kg; assay type: ADME, organism-based; settings: in vivo
[10] = Volume of distribution at steady state in Sprague-Dawley rat at 30 mg/kg, po and 5 mg/kg, iv; assay type: ADME, organism-based; settings: in vivo, read-out: Vdss
[11] = Clearance in Sprague-Dawley rat at 30 mg/kg, po and 5 mg/kg, iv; assay type: ADME, organism-based; settings: in vivo
[12] = Oral bioavailability in Beagle dog at 3 mg/kg; assay type: ADME, organism-based, Canis lupus familiaris; settings: in vivo
[13] = AUC in Beagle dog at 3 mg/kg, po; assay type: ADME, organism-based, Canis lupus familiaris; set-up: dose 3 mg/kg, route oral; settings: plasma
[14] = biological target: Cytochrome P450 3A4 (Homo sapiens, UniProt P08684); test: Inhibition of CYP3A4 after 30 mins; assay type: ADME
Cytochrome P450 3A4, sequence (P08684 whole entry): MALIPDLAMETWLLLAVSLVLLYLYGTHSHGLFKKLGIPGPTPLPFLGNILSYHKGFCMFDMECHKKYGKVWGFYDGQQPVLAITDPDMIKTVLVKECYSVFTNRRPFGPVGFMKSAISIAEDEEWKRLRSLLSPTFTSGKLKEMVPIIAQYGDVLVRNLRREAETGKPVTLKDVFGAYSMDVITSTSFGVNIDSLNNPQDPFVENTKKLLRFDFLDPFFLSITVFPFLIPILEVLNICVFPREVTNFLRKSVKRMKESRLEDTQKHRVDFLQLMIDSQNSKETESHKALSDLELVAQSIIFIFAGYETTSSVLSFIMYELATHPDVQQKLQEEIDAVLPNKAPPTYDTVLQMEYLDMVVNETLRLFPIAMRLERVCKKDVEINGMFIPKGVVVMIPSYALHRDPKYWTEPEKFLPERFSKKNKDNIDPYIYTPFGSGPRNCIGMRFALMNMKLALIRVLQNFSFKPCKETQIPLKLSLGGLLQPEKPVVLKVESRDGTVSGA

[15] = tested on: Rattus norvegicus; test: Antihypertensive activity in telemetered double-transgenic rat assessed as decrease in blood pressure at 3 mg/kg, po after 2 days; assay type: functional
How it was run: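 Telemetered double-transgenic rats (n = 8) dosed orally at 3 mpk. Blood pressure monitored by telemetry; maximum fall in mm Hg and duration of action recorded.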

IC50 [1] | IC50 [2] | Structure (SMILES) | other results
260 nM | – | O=C(C(CNCc1ccccc1)Cc1ccc(CCCOc2c(F)ccc(F)c2Cl)cc1)N(Cc1cccc(Cl)c1Cl)C1CC1 (stereo unspecified) | –
1.9 nM | 350 nM | CNCC(Cc1ccc(CCCOc2c(F)ccc(F)c2Cl)cc1)C(=O)N(Cc1cccc(Cl)c1Cl)C1CC1 (stereo unspecified) | –
210 nM | – | CC(CN)(Cc1ccc(CCCOc2c(F)ccc(F)c2Cl)cc1)C(=O)N(Cc1cccc(Cl)c1Cl)C1CC1 (stereo unspecified) | –
0.4 nM | 29 nM | Cc1cc(Cl)c(OCCCc2ccc(CC(CN)C(=O)N(Cc3cccc(Cl)c3Cl)C3CC3)cc2)c(Cl)c1 (stereo unspecified) | –
0.19 nM | – | COCCc1ccc(Cl)c(CN(C(=O)C(CN)Cc2ccc(CCCOc3c(Cl)cc(C)cc3Cl)cc2)C2CC2)c1 (stereo unspecified) | –
0.27 nM | 10 nM | Cc1cc(Cl)c(OCCCc2ccc(CC(CN)C(=O)N(Cc3cc(CCC#N)ccc3Cl)C3CC3)cc2)c(Cl)c1 (stereo unspecified) | –
0.09 nM | 6.4 nM | Cc1cc(Cl)c(OCCCc2ccc(CC(CN)C(=O)N(Cc3cc(CCCO)ccc3Cl)C3CC3)cc2)c(Cl)c1 (stereo unspecified) | –
650 nM | – | NCCC(CC(=O)N(Cc1cccc(Cl)c1Cl)C1CC1)c1ccc(CCCOc2c(F)ccc(F)c2Cl)cc1 (stereo unspecified) | –
0.79 nM | 21 nM | NCC(Cc1ccc(CCCOc2c(F)ccc(F)c2Cl)cc1)C(=O)N(Cc1cccc(Cl)c1Cl)C1CC1 (racemic) | –
0.26 nM | 5.8 nM | COCCCc1ccc(Cl)c(CN(C(=O)C(CN)Cc2ccc(CCCOc3c(Cl)cc(C)cc3Cl)cc2)C2CC2)c1 (racemic) | –

The next lines start with the compound.

Structure (SMILES) | IC50 [1] | IC50 [2] | other results
COCCCc1ccc(Cl)c(CN(C(=O)[C@H](CN)Cc2ccc(CCCOc3c(Cl)cc(C)cc3Cl)cc2)C2CC2)c1 | 0.09 nM | 2.4 nM | half-life [3]: 6 h; half-life [4]: 17 h; AUC [5]: 8.3 µM·h; Vd [6]: 8.4 L/kg; Activity [7]: <5%; clearance [8]: 0.96 L/h/kg; bioavailability [9]: 41%; Vd [10]: 12 L/kg; clearance [11]: 2.1 L/h/kg; bioavailability [12]: 32%; AUC [13]: 1.3 µM·h; IC50 [14]: 130 nM; Activity [15]: 27 mmHg
COCCOc1ccc(Cl)c(CN(C(=O)C(CN)Cc2ccc(CCCOc3c(Cl)cc(C)cc3Cl)cc2)C2CC2)c1 (stereo unspecified) | 0.21 nM | – | –
CC(=O)N(C)Cc1ccc(Cl)c(CN(C(=O)C(CN)Cc2ccc(CCCOc3c(Cl)cc(C)cc3Cl)cc2)C2CC2)c1 (stereo unspecified) | 2.9 nM | 250 nM | –
Cc1cc(Cl)c(OCCCc2ccc(CC(CN)C(=O)N(Cc3cc(CCCN(C)C)ccc3Cl)C3CC3)cc2)c(Cl)c1 (stereo unspecified) | 1.5 nM | 103 nM | –
COCCCc1cc(Cl)c(Cl)c(CN(C(=O)C(CN)Cc2ccc(CCCOc3c(Cl)cc(C)cc3Cl)cc2)C2CC2)c1 (stereo unspecified) | 0.26 nM | 31 nM | –
Cc1cc(Cl)c(OCCCc2ccc(C[C@@H](CN)C(=O)N(Cc3cc(CCCC#N)ccc3Cl)C3CC3)cc2)c(Cl)c1 | 0.11 nM | 4.6 nM | –
COCCCc1cc(CN(C(=O)C(CN)Cc2ccc(CCCOc3c(Cl)cc(C)cc3Cl)cc2)C2CC2)c(Cl)cn1 (stereo unspecified) | 0.19 nM | 2.2 nM | –
COCCCc1cc(CN(C(=O)C(CN)Cc2ccc(CCCOc3c(Cl)cc(C)cc3Cl)cc2)C2CC2)c(Cl)c[n+]1[O-] (stereo unspecified) | 0.3 nM | 1.8 nM | –
COCCCc1cc(CN(C(=O)[C@@H](CN)Cc2ccc(CCCOc3c(Cl)cc(C)cc3Cl)cc2)C2CC2)cc(OCCOC)c1 | – | – | half-life [3]: 4 h; half-life [4]: 7.5 h; AUC [5]: 27.5 µM·h; Vd [6]: 15 L/kg; clearance [8]: 2.1 L/h/kg; bioavailability [9]: 48%; Vd [10]: 3.6 L/kg; clearance [11]: 0.78 L/h/kg; bioavailability [12]: 36%; AUC [13]: 0.7 µM·h; IC50 [14]: 1300 nM; Activity [15]: 35 mmHg
